The source of these data is ChEMBL document CHEMBL2424523, “2,3,9- and 2,3,11-trisubstituted tetrahydroprotoberberines as D2 dopaminergic ligands” (Eur J Med Chem, 2013).

Structures are written as SMILES.

D(2) dopamine receptor, sequence (P61169 whole entry): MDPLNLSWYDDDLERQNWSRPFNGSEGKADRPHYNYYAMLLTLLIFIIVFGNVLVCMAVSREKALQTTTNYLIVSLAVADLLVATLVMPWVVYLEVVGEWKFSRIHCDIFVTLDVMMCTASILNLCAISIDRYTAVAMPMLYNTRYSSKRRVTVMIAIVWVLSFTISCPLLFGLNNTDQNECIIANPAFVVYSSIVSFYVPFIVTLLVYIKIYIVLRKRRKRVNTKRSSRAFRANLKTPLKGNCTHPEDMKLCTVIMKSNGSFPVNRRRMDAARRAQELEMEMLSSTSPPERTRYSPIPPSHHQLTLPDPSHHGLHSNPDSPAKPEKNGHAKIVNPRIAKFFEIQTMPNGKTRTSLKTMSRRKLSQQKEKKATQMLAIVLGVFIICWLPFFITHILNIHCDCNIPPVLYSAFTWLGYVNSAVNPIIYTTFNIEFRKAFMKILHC

Tested on in the first series: not listed separately
The series is described as follows: Cytotoxicity against human neutrophil assessed as cell survival at 0.1 uM after 24 hrs by annexin V-FITC/propidium iodide staining-based flow cytometric analysis.
Settings: not given; call rule not given here
The gist of the method: (§1)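 Freshly isolated human blood neutrophils (Ficoll-Hypaque, healthy-donor buffy coats) at 2 x 10^6 cells/mL in supplemented RPMI. Cultured 24 h at 37 °C, 5% CO2, with or without compound. Annexin V-FITC/PI flow cytometry on 1 x 10^4 cells. Early apoptotic = annexin V+/PI−, late apoptotic/necrotic = V+/PI+, viable = V−/PI−. Mean ± SEM, n=3.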
On the technique in general: A flow cytometer gives signals particle by particle.
For `Oc1cc2c(cc1O)C1Cc3cccc(O)c3CN1CC2` (configuration not stated), the Activity entry is “Non-toxic”.
Same read-out and setting: next, `COc1ccc2c(c1)CC1c3cc(O)c(O)cc3CCN1C2` (configuration not stated): “Non-toxic”; `Oc1cccc2c1CN1CCc3cc4c(cc3C1C2)OCO4` (configuration not stated): “Non-toxic”.

A further series deals with D(1A) dopamine receptor (Rattus norvegicus, UniProt P18901). Briefly: Displacement of [3H]-SCH 23390 from dopamine D1 receptor in rat striatal membranes after 1 hr by liquid scintillation counting analysis. Format: cell membranes, Membrane. The following applies: read-out: Ki. The gist of the method: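 Striatal membranes washed twice by centrifugation at 20000g in Tris-HCl (50 mM, pH 7.4), then resuspended in Tris with 5 mM MgSO4, 0.5 mM EDTA and 0.02% ascorbate. 100 µg protein incubated 1 h at 25 °C with 0.25 nM [3H]SCH 23390. Nonspecific binding defined with 30 µM SK&F 38393. Filtered on GF/B, scintillation counted. Mean ± SEM of 3-5 experiments.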
D(1A) dopamine receptor, sequence (P18901 whole entry): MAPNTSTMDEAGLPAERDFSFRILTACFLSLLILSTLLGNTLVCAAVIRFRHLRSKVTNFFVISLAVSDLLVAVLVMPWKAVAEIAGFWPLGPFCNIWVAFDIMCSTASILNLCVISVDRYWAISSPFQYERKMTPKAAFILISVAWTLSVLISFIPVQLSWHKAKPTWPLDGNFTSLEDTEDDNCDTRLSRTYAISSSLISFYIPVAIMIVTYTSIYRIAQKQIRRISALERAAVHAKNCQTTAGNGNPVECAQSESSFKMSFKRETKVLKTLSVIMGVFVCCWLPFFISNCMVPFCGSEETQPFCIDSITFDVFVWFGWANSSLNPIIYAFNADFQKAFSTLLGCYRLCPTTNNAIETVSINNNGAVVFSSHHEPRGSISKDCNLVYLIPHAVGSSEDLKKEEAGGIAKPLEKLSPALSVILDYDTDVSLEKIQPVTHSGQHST
On the technique in general: In a radioligand displacement assay an active substance lowers the binding of a labelled ligand.
With `Oc1cc2c(cc1O)C1Cc3cccc(O)c3CN1CC2` (configuration not stated), the Ki turned out to be 3780 nM.
Consider `COc1ccc2c(c1)CC1c3cc(O)c(O)cc3CCN1C2` (configuration not stated), for which the Ki was 1110 nM.
On to `Oc1ccc2c(c1)CC1c3cc(O)c(O)cc3CCN1C2` (configuration not stated), for which the Ki worked out at 2960 nM.
On the same count and under the same terms, next, `COc1ccc2c(c1)CC1c3cc(OCc4ccccc4)c(OCc4ccccc4)cc3CCN1C2` (configuration not stated): 40600 nM; `Oc1ccc2c(c1)CC1c3cc(O)c(Cl)cc3CCN1C2` (configuration not stated): 107 nM; `COc1ccc2c(c1)CC1c3cc(OC)c(Cl)cc3CCN1C2` (configuration not stated): 1810 nM.
In the case of `Oc1cccc2c1CN1CCc3cc4c(cc3C1C2)OCO4` (configuration not stated), the Ki stood at 344 nM.
On to `Oc1ccc2c(c1)CC1c3cc4c(cc3CCN1C2)OCO4` (configuration not stated), for which the Ki was determined as 33000 nM.
For `COc1ccc2c(c1)CC1c3cc4c(cc3CCN1C2)OCO4` (configuration not stated), the Ki is 2370 nM.
In the case of `COc1cc2c(cc1OC)C1Cc3cccc(OC)c3CN1CC2` (configuration not stated), the Ki was determined as 3930 nM.
Turning to `COc1ccc2c(c1)CC1c3cc(OC)c(OC)cc3CCN1C2` (configuration not stated), the Ki came to 4310 nM.

The same series, now with this note: read-out: pKi (converted).
In the case of `Oc1cc2c(cc1O)C1Cc3cccc(O)c3CN1CC2` (configuration not stated), the Ki was 3470 nM.
Turning to `COc1ccc2c(c1)CC1c3cc(O)c(O)cc3CCN1C2` (configuration not stated), the Ki is 955 nM.
For `Oc1ccc2c(c1)CC1c3cc(O)c(O)cc3CCN1C2` (configuration not stated), the Ki was 2630 nM.
Turning to `COc1ccc2c(c1)CC1c3cc(OC)c(Cl)cc3CCN1C2` (configuration not stated), the Ki was 1740 nM.
For `Oc1cccc2c1CN1CCc3cc4c(cc3C1C2)OCO4` (configuration not stated), the Ki is 339 nM.
`Oc1ccc2c(c1)CC1c3cc4c(cc3CCN1C2)OCO4` (configuration not stated): the Ki was 32400 nM.
As to `COc1ccc2c(c1)CC1c3cc4c(cc3CCN1C2)OCO4` (configuration not stated), the Ki was 1700 nM.
Regarding `COc1cc2c(cc1OC)C1Cc3cccc(OC)c3CN1CC2` (configuration not stated), the Ki is 3630 nM.
For the compound `COc1ccc2c(c1)CC1c3cc(OC)c(OC)cc3CCN1C2` (configuration not stated), the Ki is 4170 nM.

Tested on in another series: not listed separately
Briefly: Cytotoxicity against human neutrophil assessed as cell viability at 0.1 uM after 24 hrs by MTT assay. Format: cell-based.
Settings: not given
The gist of the method: (§2)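 Human peripheral blood neutrophils isolated from healthy-donor buffy coats by Ficoll-Hypaque, plated at 2 x 10^5 cells/mL in RPMI. Concentrations chosen from D2 Ki. Incubated 24 h at 37 °C, 5% CO2. MTT (1 mg/mL solution) added for 60 min, formazan dissolved in DMSO, absorbance read at 570/630 nm. Mean ± SEM, n=3.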
On the technique in general: Tetrazolium assays rely on reduction of a dye to a coloured formazan, in cell work by metabolically active cells.
`Oc1cc2c(cc1O)C1Cc3cccc(O)c3CN1CC2` (configuration not stated): the Activity entry is “Non-toxic”.
In the case of `COc1ccc2c(c1)CC1c3cc(O)c(O)cc3CCN1C2` (configuration not stated), the Activity result is listed as “Non-toxic”.
For `Oc1cccc2c1CN1CCc3cc4c(cc3C1C2)OCO4` (configuration not stated), the Activity entry was “Non-toxic”.

Tested on in a further series: not listed separately
Briefly: Induction of apoptosis in human neutrophil at 0.1 uM after 24 hrs by annexin V-FITC/propidium iodide staining-based flow cytometric analysis. The series is classed as cell-based.
Settings: not given
In short, it runs like this: as §1
In the case of `Oc1cc2c(cc1O)C1Cc3cccc(O)c3CN1CC2` (configuration not stated), the Activity result was “Non-toxic”.
As to `COc1ccc2c(c1)CC1c3cc(O)c(O)cc3CCN1C2` (configuration not stated), the Activity result is listed as “Non-toxic”.
Consider `Oc1cccc2c1CN1CCc3cc4c(cc3C1C2)OCO4` (configuration not stated), for which the Activity entry is reported as “Non-toxic”.

Another series is filed under the species Rattus norvegicus. Briefly: Selectivity ratio of Ki for dopamine D1 receptor in rat striatal membranes to Ki for dopamine D2 receptor in rat striatal membranes. Format: cell membranes. The following applies: Membrane. The gist of the method: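 Ratio Ki(D1)/Ki(D2) from striatal membrane displacement assays: [3H]SCH 23390 at 0.25 nM (D1) and [3H]raclopride at 0.5 nM (D2), each incubated 1 h at 25 °C, with filtration and scintillation counting. Ki data are from 3-5 experiments.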
In the case of `COc1ccc2c(c1)CC1c3cc(O)c(O)cc3CCN1C2` (configuration not stated), the Ratio Ki came to 14.2.
As to `Oc1ccc2c(c1)CC1c3cc(O)c(O)cc3CCN1C2` (configuration not stated), the Ratio Ki came to 7.5.
For `COc1ccc2c(c1)CC1c3cc(OCc4ccccc4)c(OCc4ccccc4)cc3CCN1C2` (configuration not stated), the Ratio Ki was 1.
Regarding `Oc1ccc2c(c1)CC1c3cc(O)c(Cl)cc3CCN1C2` (configuration not stated), the Ratio Ki amounted to 0.6.
Same read-out and setting: next, `COc1ccc2c(c1)CC1c3cc(OC)c(Cl)cc3CCN1C2` (configuration not stated): 0.9; `Oc1cccc2c1CN1CCc3cc4c(cc3C1C2)OCO4` (configuration not stated): 10.
For `Oc1ccc2c(c1)CC1c3cc4c(cc3CCN1C2)OCO4` (configuration not stated), the Ratio Ki was found to be 4.4.
As for `COc1ccc2c(c1)CC1c3cc4c(cc3CCN1C2)OCO4` (configuration not stated), the Ratio Ki was 1.8.
For `COc1cc2c(cc1OC)C1Cc3cccc(OC)c3CN1CC2` (configuration not stated), the Ratio Ki turned out to be 10.
With `COc1ccc2c(c1)CC1c3cc(OC)c(OC)cc3CCN1C2` (configuration not stated), the Ratio Ki came out at 0.5.

Another series has as its target D(2) dopamine receptor (Rattus norvegicus, UniProt P61169). The series is described as follows: Displacement of [3H]-raclopride from dopamine D2 receptor in rat striatal membranes after 1 hr by liquid scintillation counting analysis. Format: cell membranes, Membrane. The following applies: read-out: Ki. The gist of the method: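 200 µg protein incubated 1 h at 25 °C with 0.5 nM [3H]raclopride. Nonspecific binding defined with 50 µM apomorphine. GF/B filtration, scintillation counting. Mean ± SEM of 3-5 experiments.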
Consider `Oc1cc2c(cc1O)C1Cc3cccc(O)c3CN1CC2` (configuration not stated), for which the Ki is 93 nM.
For the compound `COc1ccc2c(c1)CC1c3cc(O)c(O)cc3CCN1C2` (configuration not stated), the Ki was 78 nM.
As for `Oc1ccc2c(c1)CC1c3cc(O)c(O)cc3CCN1C2` (configuration not stated), the Ki worked out at 396 nM.
Turning to `COc1ccc2c(c1)CC1c3cc(OCc4ccccc4)c(OCc4ccccc4)cc3CCN1C2` (configuration not stated), the Ki turned out to be 40900 nM.
Still for that read-out and setting: next, `Oc1ccc2c(c1)CC1c3cc(O)c(Cl)cc3CCN1C2` (configuration not stated): 188 nM; `COc1ccc2c(c1)CC1c3cc(OC)c(Cl)cc3CCN1C2` (configuration not stated): 2050 nM; `Oc1cccc2c1CN1CCc3cc4c(cc3C1C2)OCO4` (configuration not stated): 35 nM.
As to `Oc1ccc2c(c1)CC1c3cc4c(cc3CCN1C2)OCO4` (configuration not stated), the Ki came out at 7510 nM.
Still for that read-out and setting: next, `COc1ccc2c(c1)CC1c3cc4c(cc3CCN1C2)OCO4` (configuration not stated): 1330 nM; `COc1cc2c(cc1OC)C1Cc3cccc(OC)c3CN1CC2` (configuration not stated): 393 nM; `COc1ccc2c(c1)CC1c3cc(OC)c(OC)cc3CCN1C2` (configuration not stated): 8540 nM.

Still in this series, the particulars now being: read-out: pKi (converted).
As for `Oc1cc2c(cc1O)C1Cc3cccc(O)c3CN1CC2` (configuration not stated), the Ki is 85.1 nM.
For the compound `COc1ccc2c(c1)CC1c3cc(O)c(O)cc3CCN1C2` (configuration not stated), the Ki is 74.1 nM.
As to `Oc1ccc2c(c1)CC1c3cc(O)c(O)cc3CCN1C2` (configuration not stated), the Ki is 389 nM.
Still for that read-out and setting: next, `COc1ccc2c(c1)CC1c3cc(OCc4ccccc4)c(OCc4ccccc4)cc3CCN1C2` (configuration not stated): 41700 nM; `Oc1cccc2c1CN1CCc3cc4c(cc3C1C2)OCO4` (configuration not stated): 28.2 nM.
The same measure, in the same setting: next, `Oc1ccc2c(c1)CC1c3cc4c(cc3CCN1C2)OCO4` (configuration not stated): 6920 nM.
As to `COc1ccc2c(c1)CC1c3cc4c(cc3CCN1C2)OCO4` (configuration not stated), the Ki was 1150 nM.
For the compound `COc1cc2c(cc1OC)C1Cc3cccc(OC)c3CN1CC2` (configuration not stated), the Ki is 363 nM.
Still for that read-out and setting: next, `COc1ccc2c(c1)CC1c3cc(OC)c(OC)cc3CCN1C2` (configuration not stated): 5130 nM.

Tested on in another series: not listed separately
The series is described as follows: Cytotoxicity against human neutrophil assessed as cell viability at 0.3 uM after 24 hrs by MTT assay. Format: cell-based.
Settings: not given
The gist of the method: as §2
For `Oc1ccc2c(c1)CC1c3cc(O)c(Cl)cc3CCN1C2` (configuration not stated), the Activity result is reported as “Non-toxic”.

Tested on in a further series: not listed separately
Briefly: Cytotoxicity against human neutrophil assessed as cell viability at 10 uM after 24 hrs by MTT assay. The series is classed as cell-based.
Settings: not given
In short, it runs like this: as §2
Turning to `Oc1ccc2c(c1)CC1c3cc4c(cc3CCN1C2)OCO4` (configuration not stated), the Activity result is recorded as “Non-toxic”.
Same read-out and setting: next, `COc1ccc2c(c1)CC1c3cc(OC)c(OC)cc3CCN1C2` (configuration not stated): “Non-toxic”.

Tested on in a further series: not listed separately
The series is described as follows: Cytotoxicity against human neutrophil assessed as cell viability at 100 uM after 24 hrs by MTT assay. The series is classed as cell-based.
Settings: not given
In short, it runs like this: as §2
`COc1ccc2c(c1)CC1c3cc(OCc4ccccc4)c(OCc4ccccc4)cc3CCN1C2` (configuration not stated): the Activity result is listed as “Non-toxic”.

Tested on in the next series: not listed separately
The series is described as follows: Cytotoxicity against human neutrophil assessed as cell viability at 3 uM after 24 hrs by MTT assay.
Settings: not given
The series is classed as cell-based. The gist of the method: as §2
With `Oc1ccc2c(c1)CC1c3cc(O)c(O)cc3CCN1C2` (configuration not stated), the Activity entry was “Non-toxic”.
`COc1ccc2c(c1)CC1c3cc(OC)c(Cl)cc3CCN1C2` (configuration not stated): the Activity result is listed as “Non-toxic”.
Regarding `COc1ccc2c(c1)CC1c3cc4c(cc3CCN1C2)OCO4` (configuration not stated), the Activity entry is reported as “Non-toxic”.
`COc1cc2c(cc1OC)C1Cc3cccc(OC)c3CN1CC2` (configuration not stated): the Activity entry was “Non-toxic”.
